# In ChEMBL document CHEMBL1121860, “Characterization of alpha-adrenoceptor populations. Quantitative relationships between cardiovascular effects initiated at central and peripheral alpha-adrenoceptors” (J Med Chem, 1981):
# Tested on: not listed separately
# Assay: Partition coefficient (logD7.4)
# Format: physicochemical
# Details: octanol/water, pH 7.4
# Outline: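 Octanol against 0.1 M phosphate buffer at pH 7.4 and 37 °C. Drug at about 10^-4 M in octanol-saturated buffer was shaken for 1 h with buffer-saturated octanol, then left standing 6 h. Buffer-phase drug was measured by UV at λmax before and after partitioning, with GLC or potentiometric titration used for some compounds. Apparent P' is the mean of six partition experiments.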
row,Compound,logD
1,c1ccc2c(CC3=NCCN3)cccc2c1 [NAPHAZOLINE],-0.52
2,Cc1cccc(C)c1/N=C1/NCCO1,1.28
3,FC(F)(F)c1cc(Br)cc(Br)c1NC1=NCCN1,2.8
4,Cc1csc(Cl)c1NC1=NCCN1 [TIAMENIDINE],-0.17
5,c1ccc2c(c1)CCCC2C1=NCCN1 (stereo not given) [TETRAHYDROZOLINE],-0.9
6,Clc1cccc(Cl)c1CC1=NCCN1,-0.53
7,Clc1cccc(Cl)c1C1=CN2CCN=C2S1,2.02
8,Clc1cc(Br)cc(Cl)c1N=C1NCCN1,2.31
9,CC[C@H]1CCC[C@@H](C)[C@@H]1NC1=NCCO1,1.39
10,Clc1cccc(Cl)c1/C=N/NC1=NCCN1,2.12
11,C=CCN1CCc2nc(N)sc2CC1 [TALIPEXOLE],1.09
12,CCN1CCc2nc(N)oc2CC1 [AZEPEXOLE],0.05
13,Cc1cccc(C)c1N=C1NCCCS1 [XYLAZINE],1.34
14,Cc1cc(C(C)(C)C)cc(C)c1CC1=NCCN1 [XYLOMETAZOLINE],0.4
15,Clc1cccc(Cl)c1N=C1NCCN1 [CLONIDINE],0.85
16,Brc1c(NC2=NCCN2)ccc2nccnc12 [BRIMONIDINE],0.31
17,c1cc2c(c(NC3=NCCN3)c1)CCCC2 [TRAMAZOLINE],-0.62
18,Brc1cc(Br)c(N=C2NCCN2)c(Br)c1,2.51
19,Clc1cccc(Cl)c1N=C1NCCCN1,-0.34
20,CC(Oc1c(Cl)cccc1Cl)C1=NCCN1 (stereo not given) [LOFEXIDINE],0.73
21,Clc1cccc(Cl)c1SC1=NCCN1,1.36

# Biological target: T1, Adrenergic receptor alpha (Rattus norvegicus) (UniProt P15823+P23944+P43140+P22086+P19328+P22909)
# Assay: Central hypotensive activity in anesthetized normotensive rats.
# Format: functional
# Details: not given
# Outline: (§1)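 Male normotensive Wistar rats (190-220 g), pentobarbitone sodium 75 mg/kg ip, ventilated, ~37 °C; iv jugular dosing, one single dose per rat, randomized; carotid arterial pressure after ≥20 min equilibration with heparin; rats with MAP <100 or >150 mmHg excluded. Maximal MAP fall as % of preinjection; pC25 = log reciprocal dose (μmol/kg) for 25% fall, from log dose-response curves; points mean of 5-6 experiments.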
row,Compound,pC25
1,c1ccc2c(CC3=NCCN3)cccc2c1 [NAPHAZOLINE],0.95
2,Clc1cccc(Cl)c1NC1=NCCN1,2.04
3,Cc1csc(Cl)c1NC1=NCCN1 [TIAMENIDINE],0.69
4,c1ccc2c(c1)CCCC2C1=NCCN1 (stereo not given) [TETRAHYDROZOLINE],-0.16
5,Clc1cccc(Cl)c1CC1=NCCN1,0.68
6,Clc1cccc(Cl)c1C1=CN2CCN=C2S1,2.77
7,Clc1cc(Br)cc(Cl)c1N=C1NCCN1,0.84
8,Clc1cccc(Cl)c1/C=N/NC1=NCCN1,0.63
9,C=CCN1CCc2nc(N)sc2CC1 [TALIPEXOLE],1.43
10,CCN1CCc2nc(N)oc2CC1 [AZEPEXOLE],-0.14
11,Cc1cc(C(C)(C)C)cc(C)c1CC1=NCCN1 [XYLOMETAZOLINE],0.26
12,Brc1c(NC2=NCCN2)ccc2nccnc12 [BRIMONIDINE],1.55
13,c1cc2c(c(NC3=NCCN3)c1)CCCC2 [TRAMAZOLINE],0.55
14,CC(Oc1c(Cl)cccc1Cl)C1=NCCN1 (stereo not given) [LOFEXIDINE],2.09
15,Cc1cccc(C)c1NC1=NCCCS1,0.62
16,Clc1cccc(Cl)c1SC1=NCCN1,0.88

# Biological target: T1, Adrenergic receptor alpha (Rattus norvegicus)
# Assay: Tested for central hypotensive activity in anesthetized normotensive rats at alpha adrenoceptor expressed as 25% decrease in mean arterial pressure
# Details: not given
# Outline: as §1
row,Compound,pC25
1,Cc1cccc(C)c1/N=C1/NCCO1,1.96
2,CC[C@H]1CCC[C@@H](C)[C@@H]1NC1=NCCO1,2.32

# Biological target: T1, Adrenergic receptor alpha (Rattus norvegicus)
# Assay: Peripheral hypertensive activity in pithed normotensive rats.
# Format: functional
# Details: not given
# Outline: (§2)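 Normotensive rats under hexobarbitone sodium 150 mg/kg ip, pithed via orbit, ventilated, ~37 °C, heparinized; after 20 min equilibration, single iv jugular doses in random order, 3-4 per rat with recovery between; carotid MAP rise (mmHg). pC60 = log reciprocal dose (μmol/kg) raising MAP by 60 mmHg, from log dose-response curves; points mean of 5-6 experiments.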
row,Compound,pC60
1,c1ccc2c(CC3=NCCN3)cccc2c1 [NAPHAZOLINE],1.83
2,Clc1cccc(Cl)c1NC1=NCCN1,1.78
3,FC(F)(F)c1cc(Br)cc(Br)c1NC1=NCCN1,-0.26
4,Cc1csc(Cl)c1NC1=NCCN1 [TIAMENIDINE],1.2
5,c1ccc2c(c1)CCCC2C1=NCCN1 (stereo not given) [TETRAHYDROZOLINE],0.9
6,Clc1cccc(Cl)c1CC1=NCCN1,1.17
7,Clc1cccc(Cl)c1C1=CN2CCN=C2S1,2.4
8,Clc1cc(Br)cc(Cl)c1N=C1NCCN1,1.22
9,Clc1cccc(Cl)c1/C=N/NC1=NCCN1,0.23
10,C=CCN1CCc2nc(N)sc2CC1 [TALIPEXOLE],0.69
11,CCN1CCc2nc(N)oc2CC1 [AZEPEXOLE],-0.41
12,Cc1cc(C(C)(C)C)cc(C)c1CC1=NCCN1 [XYLOMETAZOLINE],1.12
13,Brc1c(NC2=NCCN2)ccc2nccnc12 [BRIMONIDINE],1.56
14,c1cc2c(c(NC3=NCCN3)c1)CCCC2 [TRAMAZOLINE],1.8
15,Brc1cc(Br)c(N=C2NCCN2)c(Br)c1,0.65
16,Clc1cccc(Cl)c1NC1=NCCCN1,-0.79
17,CC(Oc1c(Cl)cccc1Cl)C1=NCCN1 (stereo not given) [LOFEXIDINE],1.99
18,Cc1cccc(C)c1NC1=NCCCS1,-0.02
19,Clc1cccc(Cl)c1SC1=NCCN1,1.24

# Biological target: T1, Adrenergic receptor alpha (Rattus norvegicus)
# Assay: Tested for peripheral hypertensive activity in pithed normotensive rats at alpha adrenoceptor expressed as increase in mean arterial pressure by 60 mmHg
# Details: not given
# Outline: as §2
row,Compound,pC60
1,Cc1cccc(C)c1/N=C1/NCCO1,1.51
2,CC[C@H]1CCC[C@@H](C)[C@@H]1NC1=NCCO1,2.11
